The record followed here is article PMC9340768 (Journal of Medicinal Chemistry, 2022).

The subject of one data set is Nectin-4. Nature of the data set: Cross-species binding of the Nectin-4 Bicycle. On the set-up: species or system mouse, rat, monkey, and human.
The subject of another data set is CD137. Put plainly: Cross-species binding of the CD137 Bicycle. On the set-up: species or system human and monkey.
The test system of data set [1] is human PBMCs cocultured with HT1376. Nature of the data set: PBMC/HT1376 coculture cytokine secretion assay. Format: cell-based. Particulars: anti-CD3 stimulated PBMCs with HT1376. Put shortly:
(§1)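 Frozen healthy-donor human PBMCs were thawed, washed in PBS with benzonase and resuspended in RPMI with 10% heat-inactivated FBS, HEPES and glutamine. PBMCs (1 × 10^6/mL) were plated with tumor cells (1 × 10^5/mL) at 10:1, stimulated with soluble anti-CD3 OKT3 (100 ng/mL), and given diluted test compound. Incubation was 2 days at 37 °C, 5% CO2. Supernatant IFNγ and IL-2 were measured by Luminex; four-parameter fit, n = 3.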

A short description of data set [2]: Pharmacokinetics in Sprague-Dawley rats. Particulars: rat, in vivo, iv, 2 mg/kg, SD rats, 2 mg/kg IV bolus; for clearance: CL (mL/min/kg); for half-life: t½ (h), terminal half-life.
In another data set the test system is CT26-Nectin-4 tumors. Put plainly: CT26-Nectin-4 syngeneic tumor model. It is filed as in vivo, Balb/c mice. Particulars: 1 and 5 mg/kg QD IP.
Data set [3] has as its system human PBMCs cocultured with MC38-Nectin-4. Put plainly: PBMC/MC38-Nectin-4 coculture cytokine secretion assay. It is filed as cell-based. Particulars: anti-CD3 stimulated; IFNγ after 48 h. The method in brief:
as §1

Another data set deals with MC38-Nectin-4 tumors. Nature of the data set: CIVO intratumoral microdosing pharmacodynamics. It is filed as in vivo, huCD137 C57Bl/6 mice. As to conditions: 1.85 μM microdose, 24 h, IHC; compared to vehicle or MMAE injection sites. Put shortly: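 C57BL/6J-hCD137 mice bearing subcutaneous MC38-Nectin-4 tumors (around 860 mm3; three mice) were anesthetized and microdosed transcutaneously with the CIVO device. Each 2 μL injection held vehicle (25 mM histidine, 10% sucrose pH 7), 120 μM MMAE or 1.85 μM test compound, plus fluorescent tracking microspheres. Tumors were taken 24 h later, formalin-fixed, paraffin-embedded and stained by fluorescent IHC for CD8, GzB and DAPI. CD8+/GzB+ cells were normalized to total CD8+ cells; one-way ANOVA with Dunnett's post-test.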

A further data set is described as follows: Thermodynamic solubility. It is filed as physicochemical. Particulars: pH 7.4.

≈ marks a conversion by molar mass, not a printed value. Starred links: 1 amine or outer side, 2 acyl side, 3 side chain; linkers in the order of their positions; H or OH if unused. Positions of bridges follow the written chain, without caps; N, C: chain ends. Non-standard residues stand in square brackets, D forms with d. Residues, ends and D or L forms follow the SMILES beside them. TATA = O=C(CC[*:1])N1CN(C(=O)CC[*:2])CN(C(=O)CC[*:3])C1; tBuAla = CC(C)(C)C[C@H](N)C(=O)O; Nle = CCCC[C@H](N)C(=O)O

With `CSCC[C@@H]1NC(=O)[C@@H]2CSCCC(=O)N3CN(CN(C3)C(=O)CCSC[C@H](N)C(=O)N3CCC[C@H]3C(=O)N[C@@H](Cc3cccc4ccccc34)C(=O)N[C@H](CC(=O)O)C(=O)N2)C(=O)CCSC[C@@H](C(N)=O)NC(=O)[C@H](Cc2c[nH]c3ccccc23)NC(=O)[C@@H]2C[C@@H](O)CN2C(=O)[C@@H]2CCCN2C(=O)[C@H]([C@@H](C)O)NC(=O)[C@H](CO)NC(=O)[C@H](Cc2c[nH]c3ccccc23)NC(=O)[C@H](CC(=O)O)NC(=O)[C@H](CCCCNC(=N)N)NC1=O` [BCY8116], in the data set on Nectin-4, the “species cross-reactivity of binding to Nectin-4” value is “binds to mouse, rat, monkey, and human Nectin-4”.

Consider `CCCC[C@@H]1NC(=O)[C@H](Cc2ccc(O)cc2)NC(=O)[C@@H]2CCCN2C(=O)[C@H](CC(=O)O)NC(=O)[C@H](C)NC(=O)[C@H](Cc2ccccc2)NC(=O)[C@@H]2CSCCC(=O)N3CN(CN(C3)C(=O)CCSC[C@@H](C(=O)N[C@@H](C)C(N)=O)NC1=O)C(=O)CCSC[C@H](NC(C)=O)C(=O)N[C@@H](CC(C)(C)C)C(=O)N1CCC[C@H]1C(=O)N[C@@H](CCC(=O)O)C(=O)N[C@H](CCCCN)C(=O)N1CCC[C@H]1C(=O)N[C@@H](Cc1ccc(O)cc1)C(=O)N2` [BCY8928] (Ac-C[tBuAla]PE[dK]PYCFADPY[Nle]CA-NH2; linker 1-8-15 via TATA), for which the “species cross-reactivity of binding to CD137” value in the data set on CD137 is “binds only to human and monkey CD137”.

For the molecule `CCCC[C@@H]1NC(=O)[C@H](Cc2ccc(O)cc2)NC(=O)[C@@H]2CCCN2C(=O)[C@H](CC(=O)O)NC(=O)[C@H](C)NC(=O)[C@H](Cc2ccccc2)NC(=O)[C@@H]2CSCCC(=O)N3CN(CN(C3)C(=O)CCSC[C@@H](C(=O)N[C@@H](C)C(N)=O)NC1=O)C(=O)CCSC[C@H](NC(C)=O)C(=O)N[C@@H](CC(C)(C)C)C(=O)N1CCC[C@H]1C(=O)N[C@@H](CCC(=O)O)C(=O)N[C@H](CCCCNC(=O)CCc1cn(CCOCCOCCOCCOCCOCCC(=O)N[C@H]3CSCCC(=O)N4CN5CN(C4)C(=O)CCSC[C@H](NC(=O)[C@@H](CC(=O)O)NC(=O)[C@H](Cc4cccc6ccccc46)NC(=O)[C@@H]4CCCN4C3=O)C(=O)N[C@@H](CCSC)C(=O)N[C@@H](CCCCNC(=N)N)C(=O)N[C@@H](CC(=O)O)C(=O)N[C@@H](Cc3c[nH]c4ccccc34)C(=O)N[C@@H](CO)C(=O)N[C@@H]([C@@H](C)O)C(=O)N3CCC[C@H]3C(=O)N3C[C@H](O)C[C@H]3C(=O)N[C@@H](Cc3c[nH]c4ccccc34)C(=O)N[C@H](C(N)=O)CSCCC5=O)nn1)C(=O)N1CCC[C@H]1C(=O)N[C@@H](Cc1ccc(O)cc1)C(=O)N2` [BCY10572], in data set [1], the “secretion of proinflammatory cytokines IFNγ and IL-2” value (“secretion” below) is reported as “dose-dependent increase”. In addition, the clearance in data set [2] was found to be 18 mL/min/kg. Also, the antitumor activity result in the data set with CT26-Nectin-4 tumors (huCD137-Balb/c mice) is recorded as “Potent antitumor activity”; in the data set on CT26-Nectin-4 tumors (wt Balb/c mice), “no BCY10572 antitumor activity”.

As for `CCCC[C@@H]1NC(=O)[C@H](Cc2ccc(O)cc2)NC(=O)[C@@H]2CCCN2C(=O)[C@H](CC(=O)O)NC(=O)[C@H](C)NC(=O)[C@H](Cc2ccccc2)NC(=O)[C@@H]2CSCCC(=O)N3CN(CN(C3)C(=O)CCSC[C@@H](C(=O)N[C@@H](C)C(N)=O)NC1=O)C(=O)CCSC[C@H](NC(=O)[C@H](C)NC(C)=O)C(=O)N[C@@H]([C@@H](C)CC)C(=O)N[C@@H](CCC(=O)O)C(=O)N[C@@H](CCC(=O)O)C(=O)N[C@H](CCCCNC(=O)CCc1cn(CCOCCOCCOCCN(CCOCCOCCOCCC(=O)N[C@H]3CSCCC(=O)N4CN5CN(C4)C(=O)CCSC[C@H](NC(=O)[C@@H](CC(=O)O)NC(=O)[C@H](Cc4cccc6ccccc46)NC(=O)[C@@H]4CCCN4C3=O)C(=O)N[C@@H](CCSC)C(=O)N[C@@H](CCCCNC(=N)N)C(=O)N[C@@H](CC(=O)O)C(=O)N[C@@H](Cc3c[nH]c4ccccc34)C(=O)N[C@@H](CO)C(=O)N[C@@H]([C@@H](C)O)C(=O)N3CCC[C@H]3C(=O)N3C[C@H](O)C[C@H]3C(=O)N[C@@H](Cc3c[nH]c4ccccc34)C(=O)N[C@H](C(N)=O)CSCCC5=O)CCOCCOCCOCCn3cc(CCC(=O)NCCCC[C@H]4NC(=O)[C@H](CCC(=O)O)NC(=O)[C@H](CCC(=O)O)NC(=O)[C@H]([C@@H](C)CC)NC(=O)[C@@H](NC(=O)[C@H](C)NC(C)=O)CSCCC(=O)N5CN6CN(C5)C(=O)CCSC[C@H](NC(=O)[C@H](Cc5ccc(O)cc5)NC(=O)[C@H](CCC(N)=O)NC4=O)C(=O)N[C@@H](Cc4ccccc4)C(=O)N[C@@H](C)C(=O)N[C@@H](CC(=O)O)C(=O)N4CCC[C@H]4C(=O)N[C@@H](Cc4ccc(O)cc4)C(=O)N[C@@H](CCCC)C(=O)N[C@H](C(=O)N[C@@H](C)C(N)=O)CSCCC6=O)nn3)nn1)C(=O)N[C@@H](CCC(N)=O)C(=O)N[C@@H](Cc1ccc(O)cc1)C(=O)N2` [BCY11864], in data set [3], the “functional activity in PBMCs cocultured with MC38-Nectin-4” value was “functionally active”. In data set [1], the “secretion” value is recorded as “dose-dependent increase”. The “proportion of CD8+/GzB+ double positive cells of total CD8+ cells” value in the data set on MC38-Nectin-4 tumors is on record as “increase”. This molecule gave a half-life in data set [2] of 0.95 h.

Take `CCCC[C@@H]1NC(=O)[C@H](Cc2ccc(O)cc2)NC(=O)[C@@H]2CCCN2C(=O)[C@H](CC(=O)O)NC(=O)[C@H](C)NC(=O)[C@H](Cc2ccccc2)NC(=O)[C@@H]2CSCCC(=O)N3CN(CN(C3)C(=O)CCSC[C@@H](C(N)=O)NC1=O)C(=O)CCSCCC(=O)N[C@@H](CC(C)(C)C)C(=O)N1CCC[C@H]1C(=O)N[C@@H](CCC(=O)O)C(=O)N[C@H](CCCCNC(=O)CCc1cn(CCOCCOCCOCCN(CCOCCOCCOCCC(=O)N[C@H]3CSCCC(=O)N4CN5CN(C4)C(=O)CCSC[C@H](NC(=O)[C@@H](CC(=O)O)NC(=O)[C@H](Cc4cccc6ccccc46)NC(=O)[C@@H]4CCCN4C3=O)C(=O)N[C@@H](CCSC)C(=O)N[C@@H](CCCCNC(=N)N)C(=O)N[C@@H](CC(=O)O)C(=O)N[C@@H](Cc3c[nH]c4ccccc34)C(=O)N[C@@H](CO)C(=O)N[C@@H]([C@@H](C)O)C(=O)N3CCC[C@H]3C(=O)N3C[C@H](O)C[C@H]3C(=O)N[C@@H](Cc3c[nH]c4ccccc34)C(=O)N[C@H](C(N)=O)CSCCC5=O)CCOCCOCCOCCn3cc(CCC(=O)NCCCC[C@H]4NC(=O)[C@H](CCC(=O)O)NC(=O)[C@@H]5CCCN5C(=O)[C@H](CC(C)(C)C)NC(=O)CCSCCC(=O)N5CN6CN(C5)C(=O)CCSC[C@H](NC(=O)[C@H](Cc5ccc(O)cc5)NC(=O)[C@@H]5CCCN5C4=O)C(=O)N[C@@H](Cc4ccccc4)C(=O)N[C@@H](C)C(=O)N[C@@H](CC(=O)O)C(=O)N4CCC[C@H]4C(=O)N[C@@H](Cc4ccc(O)cc4)C(=O)N[C@@H](CCCC)C(=O)N[C@H](C(N)=O)CSCCC6=O)nn3)nn1)C(=O)N1CCC[C@H]1C(=O)N[C@@H](Cc1ccc(O)cc1)C(=O)N2` [BCY12587]: the “secretion” value in data set [1] is “dose-dependent increase”. In data set [2], this molecule had a clearance of 4.5 mL/min/kg and a half-life of 17 h. Further, the solubility (thermodynamic) in the data set “Thermodynamic solubility” was determined as 3100 µg/mL (≈ 446 µM).
